Assay results reported in ChEMBL document CHEMBL4321805, “A Conformational Restriction Strategy for the Identification of a Highly Selective Pyrimido-pyrrolo-oxazine mTOR Inhibitor” (J Med Chem, 2019).

Key:
CYP1A2 [1] = target: T1, CYP1A2 (Homo sapiens, UniProt P05177); assay: Substrate activity at recombinant human CYP1A2 expressed in baculovirus infected insect cells assessed as parent compound remaining at 1 uM incubated for 60 mins in presence of NADP+-regenerating system by LC-MS analysis; assay type: ADME; details: read-out: Stability
T1 sequence (P05177 whole entry): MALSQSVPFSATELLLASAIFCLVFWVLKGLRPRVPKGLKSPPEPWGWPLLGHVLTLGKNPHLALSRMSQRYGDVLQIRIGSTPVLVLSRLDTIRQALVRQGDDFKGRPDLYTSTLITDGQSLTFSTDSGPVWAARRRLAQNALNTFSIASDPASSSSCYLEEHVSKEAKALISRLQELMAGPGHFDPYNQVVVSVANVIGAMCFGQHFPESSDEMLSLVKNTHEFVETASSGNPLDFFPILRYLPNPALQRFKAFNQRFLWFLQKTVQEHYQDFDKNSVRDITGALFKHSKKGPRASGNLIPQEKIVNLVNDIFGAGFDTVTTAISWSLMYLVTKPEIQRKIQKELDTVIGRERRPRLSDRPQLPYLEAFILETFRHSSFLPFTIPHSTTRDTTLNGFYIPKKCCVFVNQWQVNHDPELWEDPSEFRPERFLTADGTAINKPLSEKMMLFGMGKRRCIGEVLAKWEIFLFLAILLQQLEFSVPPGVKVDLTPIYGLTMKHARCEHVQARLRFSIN
In short: (§1)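 Baculovirus/insect-cell Supersomes, each expressing a single human CYP, at 25 pmol/mL. Compound at 1 μM (0.25% DMSO), 37 °C, 60 min. Reactions run with a NADP+-regenerating cofactor mix or, as negative control, without cofactors and glucose-6-phosphate dehydrogenase. Stopped with ACN containing internal standard. Duplicates; % remaining from absolute amounts.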

mTORC2 = mTORC2 (Homo sapiens, UniProt P42345); assay: Inhibition of mTORC2 in human A2058 cells assessed as reduction in PKB phosphorylation at S473 residues incubated for 1 hr by Western blot analysis; assay type: cell-based
In short: (§2)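 In-cell Western assay. A2058 cells (2 × 10^4/well) grown 24 h at 37 °C, 5% CO2, then exposed 1 h to inhibitor or DMSO. Cells fixed in 4% PFA, blocked, and stained for the phospho-protein with α-tubulin as internal standard; infrared fluorescence read-out. Signals normalized to tubulin and to DMSO controls to derive IC50.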

[2] = target: Serine/threonine-protein kinase mTOR (Homo sapiens, UniProt P42345); assay: Binding affinity to wild-type human partial length mTOR (L1382 to W2549 residues) expressed in mammalian expression system by kinome scan assay
In short: (§3)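 DNA-tagged kinases competed against immobilized ligand with an 11-point 3-fold serial dilution starting from 30 μM. Kinase bound measured by qPCR of the DNA tags. Kd from standard dose–response curves with the Hill equation (Hill slope −1); mean of duplicate experiments.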

mTORC1 = mTORC1 (Homo sapiens, UniProt P42345); assay: Inhibition of mTORC1 in human A2058 cells assessed as reduction in ribosomal protein S6 phosphorylation at Ser235/236 residues incubated for 1 hr by Western blot analysis; assay type: cell-based; in short: as §2
Homo sapiens = species on record: Homo sapiens; assay: Selectivity ratio of Kd for binding affinity to human wild-type partial length PI3Kalpha (R108 to N1068 residues) expressed in mammalian expression system to Kd for binding affinity to wild-type human partial length mTOR (L1382 to W2549 residues) expressed in mammalian expression system
In short: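 Ratio of Kd values from the DNA-tagged kinase competition binding assay (qPCR read-out, 11-point 3-fold dilution from 30 μM, Hill fit with slope −1, duplicates): PI3Kα Kd divided by mTOR Kd.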

CYP1A2 [3] = target: T1, CYP1A2; assay: Substrate activity at recombinant human CYP1A2 expressed in baculovirus infected insect cells assessed as parent compound remaining at 1 uM incubated for 60 mins in absence of NADP+-regenerating system by LC-MS analysis; assay type: ADME; details: read-out: Stability; in short: as §1
CYP1A2 [4] = target: T1, CYP1A2; assay: Drug metabolism assessed as recombinant human CYP1A2-mediated compound hydrolysis by measuring parent compound remaining incubated for 60 mins by LC-HRMS analysis; assay type: ADME; details: read-out: Stability
In short: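 Human recombinant CYP1A1 or CYP1A2 Supersomes (25 pmol/mL) incubated with compound at 1 μM (0.25% DMSO) plus NADP+-regenerating cofactors at 37 °C for 60 min. Reaction stopped with ACN containing internal standard. Parent and metabolites expressed as percentage of total peak areas.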

CYP1A1 [5] = target: T2, CYP1A1 (Homo sapiens, UniProt P04798); assay: Substrate activity at recombinant human CYP1A1 expressed in baculovirus infected insect cells assessed as parent compound remaining at 1 uM incubated for 60 mins in absence of NADP+-regenerating system by LC-MS analysis; assay type: ADME; details: read-out: Stability; in short: as §1
T2 sequence (P04798 whole entry): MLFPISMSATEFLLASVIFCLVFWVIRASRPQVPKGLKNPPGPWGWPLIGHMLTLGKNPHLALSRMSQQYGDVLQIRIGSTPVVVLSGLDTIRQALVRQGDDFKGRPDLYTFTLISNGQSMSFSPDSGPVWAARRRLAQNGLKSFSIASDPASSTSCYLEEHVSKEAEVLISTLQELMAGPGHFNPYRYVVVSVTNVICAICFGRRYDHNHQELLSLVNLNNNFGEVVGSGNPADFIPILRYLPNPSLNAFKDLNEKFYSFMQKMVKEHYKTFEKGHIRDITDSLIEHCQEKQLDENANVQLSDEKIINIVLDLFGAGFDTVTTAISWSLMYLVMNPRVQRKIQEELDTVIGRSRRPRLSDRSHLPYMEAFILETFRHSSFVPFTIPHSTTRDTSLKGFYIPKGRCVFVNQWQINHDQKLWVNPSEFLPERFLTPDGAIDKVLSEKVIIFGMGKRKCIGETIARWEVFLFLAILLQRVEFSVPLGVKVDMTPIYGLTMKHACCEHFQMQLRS

[6] = Stability in Beagle dog hepatocytes assessed as parent compound remaining at 5 uM after 3 hrs by LC-MS analysis; assay type: ADME, cell-based, Canis lupus familiaris, Hepatocyte; details: read-out: Stability
In short: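 Cryopreserved hepatocytes in suspension (200 000 cells/well) in Williams medium E with 2 mM L-glutamine and 25 mM HEPES. Test item at a final 5 μM (0.5% DMSO). Sampled at 0, 15, 60, 90 and 180 min. Precipitated with ACN, then LC–MS. Controls: 7-ethoxycoumarin and hepatocyte-free medium; n = 2.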

[7] = target: Phosphatidylinositol 4,5-bisphosphate 3-kinase catalytic subunit beta isoform (Homo sapiens, UniProt P42338); assay: Binding affinity to human wild-type partial length PI3Kbeta (P118 to S1070 residues) expressed in mammalian expression system by kinome scan assay; in short: as §3
Phosphatidylinositol 4,5-bisphosphate 3-kinase catalytic subunit beta isoform, sequence (P42338 whole entry, the tested form may be a part, canonical isoform): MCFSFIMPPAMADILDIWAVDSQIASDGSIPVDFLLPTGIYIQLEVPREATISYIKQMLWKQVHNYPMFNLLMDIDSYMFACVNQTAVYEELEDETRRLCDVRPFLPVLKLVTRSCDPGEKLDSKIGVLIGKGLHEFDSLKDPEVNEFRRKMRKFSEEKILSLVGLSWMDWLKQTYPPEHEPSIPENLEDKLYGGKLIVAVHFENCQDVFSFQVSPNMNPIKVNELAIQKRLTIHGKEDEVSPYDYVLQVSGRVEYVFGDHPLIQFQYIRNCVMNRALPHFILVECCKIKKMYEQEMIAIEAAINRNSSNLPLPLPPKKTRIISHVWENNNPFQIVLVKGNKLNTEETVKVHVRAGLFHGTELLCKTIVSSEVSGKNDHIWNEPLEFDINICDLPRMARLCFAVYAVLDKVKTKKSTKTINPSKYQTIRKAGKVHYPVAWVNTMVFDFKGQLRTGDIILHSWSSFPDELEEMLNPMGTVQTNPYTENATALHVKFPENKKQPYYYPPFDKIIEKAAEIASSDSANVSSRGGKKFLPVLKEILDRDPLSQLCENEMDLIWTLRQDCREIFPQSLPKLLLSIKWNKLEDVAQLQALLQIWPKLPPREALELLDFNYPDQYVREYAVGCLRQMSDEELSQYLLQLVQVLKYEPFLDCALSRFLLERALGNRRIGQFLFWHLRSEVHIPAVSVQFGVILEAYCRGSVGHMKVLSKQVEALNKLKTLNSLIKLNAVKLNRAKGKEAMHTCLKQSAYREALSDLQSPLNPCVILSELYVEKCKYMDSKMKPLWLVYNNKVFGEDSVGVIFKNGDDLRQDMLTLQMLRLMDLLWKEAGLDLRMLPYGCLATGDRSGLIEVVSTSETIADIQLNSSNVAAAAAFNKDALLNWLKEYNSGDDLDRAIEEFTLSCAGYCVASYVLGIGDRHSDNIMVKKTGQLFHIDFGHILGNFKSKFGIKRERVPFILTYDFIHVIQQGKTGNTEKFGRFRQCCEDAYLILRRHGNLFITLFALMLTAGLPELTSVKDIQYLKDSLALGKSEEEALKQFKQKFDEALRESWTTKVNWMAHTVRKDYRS

CYP1A1 [8] = target: T2, CYP1A1; assay: Substrate activity at recombinant human CYP1A1 expressed in baculovirus infected insect cells assessed as parent compound remaining at 1 uM incubated for 60 mins in presence of NADP+-regenerating system by LC-MS analysis; assay type: ADME; details: read-out: Stability; in short: as §1
[9] = AUC (0 to 8 hrs) in Sprague-Dawley rat plasma at 5 mg/kg, po by UHPLC-MS analysis; assay type: ADME, organism-based; set-up: time < 8 hr, dose 5 mg/kg, route oral
In short: (§4)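 Male Sprague Dawley rats (8 weeks old at delivery), single oral dose of 5 mg/kg, formulation at pH 3. Three rats per time point (30 min, 2, 4, 8 h) under isoflurane; heart-puncture blood into lithium-heparin, then brain collected. Plasma and tissue stored at −80 °C. Samples precipitated with acetonitrile containing diazepam internal standard, then LC–MS.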

[10] = AUC (0 to 8 hrs) in Sprague-Dawley rat brain at 5 mg/kg, po by UHPLC-MS analysis; assay type: ADME, organism-based; set-up: time < 8 hr, dose 5 mg/kg, route oral; details: in vivo; in short: as §4

| Compound | remaining at 1 h, 1 µM (CYP1A2 [1]) | IC50 (mTORC2) | Kd [2] | IC50 (mTORC1) | Selectivity ratio (Homo sapiens) | remaining at 1 h, 1 µM (CYP1A2 [3]) | remaining at 1 h (CYP1A2 [4]) | remaining at 1 h, 1 µM (CYP1A1 [5]) | remaining at 3 h, 5 µM [6] | Kd [7] | remaining at 1 h, 1 µM (CYP1A1 [8]) | AUC(0-t) at 8 h [9] | AUC [10] |
| --- | --- | --- | --- | --- | --- | --- | --- | --- | --- | --- | --- | --- | --- |
| C[C@@H]1COCCN1c1nc(-c2cnc(N)nc2)nc2c1C[C@@H]1COCCN21 | 73% | 77 nM | 14 nM | 55 nM | 8.6 | 91% | 99.7% | 93% | 93% | 1400 nM | 51% |  |  |
| C[C@@H]1COCCN1c1nc(-c2cnc(N)cn2)nc2c1C[C@@H]1COCCN21 | 92% | 94 nM | 3.5 nM | 60 nM | 457 | 91% |  | 96% |  | 7500 nM | 77% | 5730 ng·h/mL | 104 ng·h/g |
| C[C@@H]1COCCN1c1nc(-c2ccc(N)nc2)nc2c1C[C@@H]1COCCN21 |  | 133 nM | 34 nM | 61 nM | 17.9 | 94% |  | 109% |  | 4100 nM |  |  |  |
